In the library only some 3.8% were active in any assay of this set; here they are far more common.
Beta cell apopt – inhibitors of cytokine-induced beta cell apoptosis, primary screen, luminescence | AID 435005, 2010 | hit rate 0.8% among 300,000 | INS-1E cytokine-induced death, ATP luminescence, 48 h; percent of positive-control rescue, neutral wells zero | protection from apoptosis, % (test concentration not listed);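 active means Every replicate reaches about 75%, or at least half do and their mean reaches it too, limit read from the data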;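 further: 0% = cytokine-treated negative control wells and 100% = positive control rescue; higher means more ATP so stronger rescue from cytokine killing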
MC4R ag barr – MC4R agonists recruiting beta-arrestin, primary screen, cell-based, luminescence, agonist arm of biased-ligand search | activation, % at 8.9 µM | hit rate 0.98% among 360,000 | U2OS MC4R beta-arrestin complementation; percent of melanotan II response, DMSO zero | Melanocortin receptor 4 (Homo sapiens), P32245;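 active means activation above a per-plate cutoff, the mean activation of sample wells on that plate plus 3 SD, cut at about 8% in these data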
Target sequence (P32245 whole entry, looked up): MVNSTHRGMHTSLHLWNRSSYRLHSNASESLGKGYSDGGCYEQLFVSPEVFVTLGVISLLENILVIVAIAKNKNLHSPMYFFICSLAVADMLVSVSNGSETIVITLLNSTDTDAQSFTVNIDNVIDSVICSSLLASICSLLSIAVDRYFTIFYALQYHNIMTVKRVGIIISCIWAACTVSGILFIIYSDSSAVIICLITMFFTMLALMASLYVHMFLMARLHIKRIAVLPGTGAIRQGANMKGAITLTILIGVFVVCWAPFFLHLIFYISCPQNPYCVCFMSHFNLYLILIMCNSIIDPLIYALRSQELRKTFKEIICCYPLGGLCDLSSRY
ANO1 block – TMEM16A chloride channel inhibitors, primary screen, cell-based, HTS | hit rate 1.2% among 310,000 | normalized B-score (activity score, 25-100; higher = stronger inhibition) at 10 µM | HEK293 TMEM16A/YFP iodide influx fluorescence, ionomycin | Anoctamin-1 (Mus musculus), Q8BHY3;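 active means ratio plate-corrected score three or more library SD toward inhibition, starting fluorescence score within five deviations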;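 further: score derived from kinetic fluorescence span divided by baseline fluorescence per well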
TMEM16A act – TMEM16A chloride channel activators or potentiators, primary screen, cell-based, HTS; HEK293 TMEM16A/YFP-H148Q/I152L, iodide quench fluorescence; stronger effect = lower value; B-score at 10 µM; hit rate 0.3% among 340,000; AID 623877, 2012;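 active means fluorescence-ratio B-score plate-corrected deviation score at least 3 library SD below zero, with starting fluorescence score within 5 deviations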;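 further: channel opened by trigger with iodide after compound preincubation; score built on the fluorescence ratio of max minus min over baseline; more negative score means more quench and so TMEM16A activation or potentiation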
MC4R antag cAMP – MC4R antagonists of cAMP signaling, primary screen, cell-based, TR-FRET, antagonist arm of biased-ligand search. Melanocortin receptor 4 (Homo sapiens), P32245. MC4R-expressing cells, MTII-stimulated cAMP, LANCE TR-FRET. inhibition, % at 6.5 µM. hit rate 0.48% among 360,000. AID 540295, 2011;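 active means inhibition above its plate's cutoff, the mean of tested wells on that plate plus 3 SD, cut at about 29% in these data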;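 further: 0% = Melanotan II alone and 100% = Melanotan II plus saturating MCL0020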
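Test system: U2OS cells stably expressing human melanocortin 4 receptor (MC4R); also added: Melanotan II challenge; compound: 6.5 µM single dose; timing: 30-min compound preincubation, 1-h Melanotan II challenge, 1-h detection, room temperature; signal: Eu-cAMP/anti-cAMP TR-FRET, emission 671 nm; repeats: one well per compound, no replicates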
CSC inhib – cancer stem cell viability inhibitors, primary screen, luminescence. AID 2717, 2010. inhibition, % at 7.5 µM. cancer stem cell-like cells viability. hit rate 1.1% among 300,000; in the data active means inhibition above about 75%; tested in HMLE shEcad cells
Active calls of the source: *; i = inactive; / = not tested or not shown.

SMILES | Beta cell apopt | MC4R ag barr | ANO1 block | TMEM16A act | MC4R antag cAMP | CSC inhib
CCOc1ccc(OCC)c(NC(=O)CN(c2ccc(OC)cc2)S(=O)(=O)c2c(C)noc2C)c1 | -1 | -2 | i | i | 7 | 8
COc1ccccc1-c1sc2ccccc2c1-c1ccc(OCCN2CCOCC2)cc1 | / | -2 | / | i | 11 | /
CCc1ccc(N2CC(C(=O)Nc3ccccc3N3CCCC3)CC2=O)cc1 (stereo unspecified) | / | -1 | / | / | 5 | /
O=C(CCl)N=c1sccn1Cc1ccccc1Cl | -5 | 24* | i | i | 8 | 21
Cc1ccccc1C(c1ncccc1C)N(C)C(=O)C1CCN(CCOc2ccc(Cl)cc2Cl)CC1 (stereo unspecified) | / | 9.2* | / | / | -11 | /
CC1(C)C=Cc2c(ccc3c2OC[C@H](c2ccc(O)cc2O)C3)O1 | 2 | -1 | / | i | 4 | 114*
COc1ccc(CC(=O)Nc2oc(-c3ccccc3)c(-c3ccccc3)c2C#N)cc1OC | -4 | 4 | i | i | 13 | 10
O=C(COC(=O)c1cccc(Br)c1)NC1CCCCCCC1 | / | -1 | / | / | 2 | /
CCCCCCc1cc2cc(S(=O)(=O)c3ccc(Cl)cc3)c(=O)oc2cc1O | 2 | 4 | i | i | 2 | 87*
O=C(N/N=C/c1cccc(F)c1)c1c(O)c2ccccc2[nH]c1=O | 101* | 2 | i | i | 3 | 35
Cc1cccnc1Nc1nc(-c2ccccc2)cs1 | / | 0 | i | i | 2 | 22
COc1cccc(C(=O)Oc2c(Br)cc(Br)cc2/C=N/NC(=O)c2cc(C)[nH]n2)c1 | 81* | -2 | i | i | 17 | 56
NC(=O)C1CCN(C(=O)C2CCC(=O)N(C3CCCCCC3)C2)CC1 (stereo unspecified) | -5 | -3 | i | i | -1 | 2
Cc1ccc(S(=O)(=O)N2CCC(=O)N(C(COCc3cccc(Cl)c3)C(C)C)CC2)cc1 (stereo unspecified) | 2 | 0 | i | i | 4 | -17
Cc1cc(C)n(CCC(=O)Nc2ccc3c(c2)OCCO3)n1 | -3 | -1 | i | i | 3 | 4
COC(=O)CSc1nnc(-c2ccc(S(=O)(=O)N3CCC(C)CC3)cc2)o1 | -3 | -1 | i | i | 22 | 2
C=CCN1C(=O)c2cccc3c(N4CCCCC4)ccc(c23)C1=O | 11 | 1 | i | i | 24 | 45
COc1ccccc1NC1=C(N2CCCCC2)C(=O)c2ccccc2C1=O | 102* | -2 | i | i | 0 | 144*
O=C(c1ccccc1)c1c2c(cc3sc4ccccc4[n+]13)-c1cccc3cccc-2c13 | 98* | 26* | 100* | i | -25 | 64
Cc1sc2ncnc(N3CCC(C(=O)NNC(=O)COc4cccc(C(F)(F)F)c4)CC3)c2c1C | -8 | -1 | 100* | i | 6 | -10
CCCCN(CC)c1nc(-c2ccncc2)nc2ccccc12 | -7 | 0 | i | i | 1 | 30
COc1ccc(S(=O)(=O)Nc2ccccc2C(=O)NCc2ccco2)cc1 | -2 | -1 | i | i | 10 | -7
Cc1cc(C)c(CN2CCN(C(=O)Cn3cnc4c(OCc5ccccc5)ncnc43)CC2)c(C)c1 | 77* | 1 | / | / | 3 | /
Cc1cc(N)c2cc(NC(=O)/C=C/c3ccccc3Cl)ccc2n1 | 109* | 4 | i | i | 8 | 141*
CCNC(=O)C1(C)CCCN(Cc2cccc3ccccc23)C1 (stereo unspecified) | / | -2 | / | / | 2 | /
SMILES | Beta cell apopt | MC4R ag barr | ANO1 block | TMEM16A act | MC4R antag cAMP | CSC inhib
C/C(=N\Nc1nc(C)c(C)s1)c1ccc([N+](=O)[O-])cc1 | 2 | -2 | i | -21* | -26 | 3
COc1ccc(S(=O)(=O)N2CCCOC2CNC(=O)C(=O)NCCCn2ccnc2)cc1 (stereo unspecified) | -1 | -3 | i | -7.3* | 0 | 0
CCCCc1nc(N2CCOCC2)c(C#N)c2c1CCCC2 | 2 | 3 | i | i | 0 | 45
Cc1ccc(/C=C2/C(=O)ON=C2c2ccccc2)o1 | / | -3 | 25* | i | -4 | 29
COc1ccccc1NC(=O)c1ccccc1NS(=O)(=O)c1cccs1 | 15 | 0 | i | i | 5 | -7
CC(=O)Nc1ccc(S(=O)(=O)NC2=C(N3CCN(C)CC3)C(=O)c3ccccc3C2=O)cc1 | 99* | -3 | i | i | -14 | 7
COc1ccc(C)cc1NC(=O)CO/N=C(\N)CC(=O)NC1CCCCC1 | -3 | 2 | / | i | -3 | -4
Cc1c(C)c2ccc(OCC(=O)N3CC[C@@]4(O)CCCC[C@H]4C3)cc2oc1=O | 6 | -1 | i | -5.6* | -3 | -2
COc1ccc(C(C)NCCC(c2ccc(OC(C)C)cc2)c2ccccc2OC)cc1 (stereo unspecified) | 82* | 20* | i | i | 0 | 104*
CCN(CC)S(=O)(=O)c1ccc(Cl)c(NC(=O)COc2ccc3c(C)cc(=O)oc3c2)c1 | -3 | -1 | i | i | -2 | -7
O=C(N/N=C/c1ccc(F)cc1)c1c(O)c2ccccc2[nH]c1=O | -2 | -1 | i | i | 5 | 4
CCc1ccc(Nc2n[n+](-c3ccccc3)c(/C=C/c3ccccc3)s2)cc1 | 12 | / | i | / | / | 13
CC1(C)CC(N2CCN(Cc3ccccc3)CC2)=CC(=[N+]2CCCCC2)C1 | 109* | -1 | i | i | 5 | -3
O=S(=O)(NC1CCCCC1N1CCOCC1)c1ccc(Cl)cc1 (stereo unspecified) | 2 | -1 | i | i | 1 | 6
Cc1nc2c(C(=O)NCCC(C)C)c[nH]n2c(=O)c1Cc1ccccc1F | 3 | 5 | 100* | i | 16 | 58
COc1ccc(CCn2nnc3ccccc3c2=O)cc1OC | / | -2 | / | / | 7 | /
COc1cccc(CNC(=O)c2nnn(CC(=O)Nc3ccc(Br)cc3)c2N)c1 | 14 | -1 | i | i | -1 | -9
